Screens from PubChem BioAssay.
Hits are enriched below; roughly 0.86% of the tested compounds scored in any of these assays.
PERK inh – inhibitors of human PERK kinase; CHO PERK-DD fusion, SEAP luminescence translation reporter; inhibition, % at 5.6 µM; 0.17% of 220,000 active;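 active = inhibition above the mean inhibition of all tested compounds plus 3 SD, set separately per screening campaign, cut at about 2.9% in these data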;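 also: PERK kinase domain activated by AP20187 dimerizer at 100 nM; 0% = DMSO with dimerizer and 100% = rapamycin at 8.4 µM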
TNAP inh noacc – blocks human TNAP activity with no phosphate acceptor present; P05186; purified TNAP, CDP-star luminescence, 30 min; inhibition, % at 20 µM; 0.26% of 200,000 active; AID 1012;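 active = tissue-nonspecific alkaline phosphatase inhibition above about 50% at 20 µM in the single-dose screen, limit read from the data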;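 also: 0% = DMSO negative control and 100% = EDTA positive control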
Redox H2O2 prof – compounds producing H2O2 with reducing agent – biochemical, NIH compound library profiling, artefact control for MLSCN library redox annotation, primary screen; AID 878; 0.03% of 200,000 active; DTT-dependent redox cycling H2O2, phenol red/HRP absorbance; 100% = 100 µM peroxide control, 0% = buffer; activation, % at 10 µM;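 active = activation of at least 50% relative to the plate's high and low controls in the primary single-dose screen; inactive = activation below 50%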;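 also: compound incubated with DTT at 0.8 mM final as the reducing agent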
TNAP act hiacc – TNAP (human) activation, high acceptor; activation factor at 20 µM; purified TNAP, CDP-star luminescence, 1 M DEA, 30 min; active compounds read high; 0 = EDTA background, 1 = DMSO-only activity; 200,000 tested, under 10 active; AID 1136;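 active = activation factor at least 2 at 20 µM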
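Test system – human TNAP · Doses – 20 µM single point · Incubation – 30 min, room temperature · Signal – luminescent substrate turnover signal · Read-out basis – activation factor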
TNAP inh hiacc – inhibitors of human TNAP at high phosphate acceptor concentration | P05186 | inhibition, % at 20 µM | 0.03% of 200,000 active | purified TNAP, CDP-star luminescence, 1 M DEA;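 active = over 50% inhibition of tissue-nonspecific alkaline phosphatase at 20 µM in the single-dose screen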;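 also: plate controls were DMSO wells for no effect and EDTA-quenched wells as full inhibition for full effect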
p97 ATPase inh – blocks human p97 ATPase activity; P55072; AID 1481; 0.42% of 220,000 active; inhibition, % at 8 µM; recombinant p97 ATPase, Kinase-Glo ATP luminescence, 3 h; in the data active = inhibition above about 15%;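 also: 0% = DMSO vehicle and 100% = wells lacking enzyme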
p97 inh conf – human p97 ATPase inhibition, confirmation; recombinant p97 ATPase, Kinase-Glo ATP luminescence; inhibition, % at 8 µM; AID 1517; 44% of 760 active; shares compounds with p97 ATPase inh;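 active = percent inhibition of p97 ATPase above a set limit, the primary screen's mean plus 3 SD, cut at about 15% in these data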;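 also: 0% = DMSO wells and 100% = wells lacking p97 protein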
The depositor's hits bear a star; x = no result given.

SMILES	PERK inh	TNAP inh noacc	Redox H2O2 prof	TNAP act hiacc	TNAP inh hiacc	p97 ATPase inh	p97 inh conf
O=C(NC1(O)C(=O)c2ccccc2C1=O)c1c(Cl)cccc1Cl	1	x	x	x	x	20*	41*
Oc1[nH]c(=S)sc1/C=C1\C(c2ccccc2)=Nc2ccccc21	0	10	1	0.8	24	23*	53*
O=C(N[C@H](C(=O)O)c1ccccc1)C1CCC(Cn2nnc3ccccc3c2=O)CC1 (stereo not given in full)	1	x	x	x	x	-3	x
CCOC(=O)c1cc([N+](=O)[O-])c([N+](=O)[O-])cc1NC(C)=O	1	-7	0	1	-1	16*	35*
O=C(COc1ncnc2cc([N+](=O)[O-])ccc12)NCCc1ccc(Cl)cc1	0	-5	0	1	-5	15*	9
COc1ccc(-c2nc(-c3cccs3)c(-c3cccs3)[nH]2)cc1O	1	-3	-1	1.1	-7	15*	26*
CCOc1ccc(Br)cc1S(=O)(=O)N1CCC(C(N)=O)CC1	0	-7	0	1	1	15*	7
CSC1=NCCN1C(=O)C12CC3CC(CC(C3)C1)C2	0	-4	0	1	0	3	x
CCOc1cccc(/C=N/NC(=O)c2cc(-c3cccn3C)n[nH]2)c1O	1	-170	-2	1	-2	6	x
Cn1c(=O)c2ncn(CC(=O)O)c2n(C)c1=O	0	x	x	x	x	8	x
C#CCNC(=O)C1=C[C@H](c2cn(C(C)=O)c3ccccc23)[C@@H](CCCO)[C@H](OCC)O1	0	-6	0	1	-5	-1	x
Cn1ccs/c1=N\S(=O)(=O)c1ccc(F)cc1	1	-6	0	1	0	18*	1
NS(=O)(=O)c1ccc(CCNc2ncnc3c2c(-c2ccccc2)cn3-c2ccc(F)cc2)cc1	0	-6	3	1	1	30*	24*
Cc1ccccc1-c1n[nH]c(=S)n1/N=C/C=C/c1ccco1	0	x	x	x	x	8	x
COc1cc(/C=N/N=C2/C(=O)Nc3ccccc32)ccc1O	1	47	1	0.5	50	1	x
CCOC(=O)C1=C(C)OC2(O)c3ccccc3C(=O)C12O (stereo not given)	0	x	x	x	x	17*	27*
CC(=O)c1cn(CCC(C)C)c(=O)[nH]c1=O	1	-5	0	1	-3	1	x
O=[N+]([O-])c1cc([N+](=O)[O-])c2c(=Nc3ccccc3)n(-c3ccccc3)n(O)c2c1	-1	15	-2	0.8	16	6	x
CCC(=O)NCc1c(Cl)cccc1-n1cccc1	1	-8	2	1	-2	3	x
C=CCN1C(=O)N(/C=C/C)c2cccc3cccc1c23	0	-9	-1	1	-2	15*	6
O=C(O)C1=NN(c2ccccc2)C(=O)C1	1	x	x	x	x	6	x
Nc1nc(SCC(=O)Nc2ccc([N+](=O)[O-])cc2)n[nH]1	0	-1	-1	1	-5	-7	x
Cc1cc(/C=N/NC(N)=S)c(O)c(/C=N/NC(N)=S)c1	2	x	x	x	x	19*	20*
N#CC1=C(N)NC(=S)C(C(N)=O)C1c1ccccc1F (stereo not given)	-1	x	x	x	x	16*	6
Cc1ccc(C(=O)COC(=O)c2ccc(-c3cnc4ccccc4n3)cc2)cc1C	0	-8	1	1	-4	-6	x
CCOC(=O)C1CCCN(S(=O)(=O)c2cn(C)c(=O)n(C)c2=O)C1 (stereo not given)	2	-18	0	1.1	-8	17*	3
